According to ChEMBL document CHEMBL2069261, “Click-based synthesis of triazolobithiazole ΔF508-CFTR correctors for cystic fibrosis” (Bioorg Med Chem, 2012):
Activity calls are given as the source filed them. The rule behind the calls is not given here.

Tests used:
[1] = molecular target: Cystic fibrosis transmembrane conductance regulator (Homo sapiens, UniProt P13569, F508DEL); experiment: (§1) Corrector activity at human CFTR deltaF508 mutant expressed in FRT cells stimulated forskolin and potentiator genistein with assessed as iodide influx incubated for 24 hrs; assay type: cell-based
In short: (§2)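 Epithelial cells co-expressing ΔF508-CFTR and a fluorescent halide sensor were treated with compound for 24 h across a dose range. They were then stimulated with forskolin (cAMP agonist) plus genistein (potentiator), and I⁻ influx was read from the sensor. Vmax and EC50 were taken from the dose-response curves. n=4, with S.E. reported.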

[2] = Lipophilicity, log P of the compound; assay type: physicochemical; settings: octanol/water
In short: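 LogP was estimated from HPLC retention times. The capacity factor was calculated and correlated to logP values.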

[3] = tested on: Cystic fibrosis transmembrane conductance regulator (Homo sapiens), P13569 [F508del]; experiment: as §1; assay type: cell-based; in short: as §2
Cystic fibrosis transmembrane conductance regulator (Homo sapiens), P13569 [F508del], sequence (P13569 as listed by the source): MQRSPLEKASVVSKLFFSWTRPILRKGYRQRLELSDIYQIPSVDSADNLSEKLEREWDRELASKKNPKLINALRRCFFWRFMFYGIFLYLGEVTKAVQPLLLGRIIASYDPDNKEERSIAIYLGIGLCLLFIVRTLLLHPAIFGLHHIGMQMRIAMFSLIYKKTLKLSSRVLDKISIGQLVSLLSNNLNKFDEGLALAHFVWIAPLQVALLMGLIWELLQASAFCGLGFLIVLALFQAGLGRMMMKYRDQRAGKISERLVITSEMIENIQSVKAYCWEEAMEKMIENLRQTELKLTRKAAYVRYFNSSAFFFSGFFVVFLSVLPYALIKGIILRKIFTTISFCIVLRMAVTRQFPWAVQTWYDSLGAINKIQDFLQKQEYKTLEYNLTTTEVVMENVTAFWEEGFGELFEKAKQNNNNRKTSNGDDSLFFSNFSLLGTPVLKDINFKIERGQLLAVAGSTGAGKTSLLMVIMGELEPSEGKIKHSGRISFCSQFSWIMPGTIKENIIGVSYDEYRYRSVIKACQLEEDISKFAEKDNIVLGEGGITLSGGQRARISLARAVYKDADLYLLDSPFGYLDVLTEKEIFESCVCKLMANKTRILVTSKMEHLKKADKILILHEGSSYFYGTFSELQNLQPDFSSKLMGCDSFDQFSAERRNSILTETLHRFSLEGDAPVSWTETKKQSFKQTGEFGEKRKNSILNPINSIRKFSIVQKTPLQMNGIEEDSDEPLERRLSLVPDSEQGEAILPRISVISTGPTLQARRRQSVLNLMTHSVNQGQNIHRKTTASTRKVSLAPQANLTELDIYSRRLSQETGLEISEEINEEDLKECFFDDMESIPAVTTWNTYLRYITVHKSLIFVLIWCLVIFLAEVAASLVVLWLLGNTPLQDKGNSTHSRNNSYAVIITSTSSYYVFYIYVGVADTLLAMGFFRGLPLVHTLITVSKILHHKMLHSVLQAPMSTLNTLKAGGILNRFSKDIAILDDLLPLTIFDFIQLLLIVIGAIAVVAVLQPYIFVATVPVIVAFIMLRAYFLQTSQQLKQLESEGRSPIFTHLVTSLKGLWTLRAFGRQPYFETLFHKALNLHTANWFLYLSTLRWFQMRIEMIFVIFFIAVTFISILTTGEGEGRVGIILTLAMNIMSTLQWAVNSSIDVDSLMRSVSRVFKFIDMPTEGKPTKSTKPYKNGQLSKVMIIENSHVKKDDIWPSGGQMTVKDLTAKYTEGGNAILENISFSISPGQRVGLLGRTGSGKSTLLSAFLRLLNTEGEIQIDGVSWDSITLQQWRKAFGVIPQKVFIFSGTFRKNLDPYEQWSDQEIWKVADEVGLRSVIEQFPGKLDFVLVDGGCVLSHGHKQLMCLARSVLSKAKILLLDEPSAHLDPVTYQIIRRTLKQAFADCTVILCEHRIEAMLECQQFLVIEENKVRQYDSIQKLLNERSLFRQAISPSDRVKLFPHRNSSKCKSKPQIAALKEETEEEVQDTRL

Cystic fibrosis transmembrane conductance regulator, sequence (P13569 as listed by the source): as above

SMILES	EC50 [1] [nM]	logP ([2]; read-out: logP)	logP [2]	Activity [3]
COc1ccc(Cl)cc1Nc1nc(-c2sc(NC(=O)C(C)(C)C)nc2C)c(-n2cc(-c3ccccc3)nn2)s1	140	–	–	–
COc1ccc(Cl)cc1Nc1nc(-c2sc(NC(=O)C(C)(C)C)nc2C)c(-n2cc(C(=O)O)nn2)s1	–	4.8	–	–
COC(=O)c1cn(-c2sc(Nc3cc(Cl)ccc3OC)nc2-c2sc(NC(=O)C(C)(C)C)nc2C)nn1	4600	4.8	–	–
COc1ccc(Cl)cc1Nc1nc(-c2sc(NC(=O)C(C)(C)C)nc2C)c(-n2cc(CO)nn2)s1	1600	4.8	–	–
Cc1nc(NC(=O)C(C)(C)C)sc1-c1nc(N)sc1-n1cc(-c2ccccc2)nn1	1500	–	–	–
CNc1nc(-c2sc(NC(=O)C(C)(C)C)nc2C)c(-n2cc(-c3ccccc3)nn2)s1	4900	–	–	–
COc1ccc(Cl)cc1Nc1nc(-c2sc(NC(=O)c3ccccc3)nc2C)cs1	–	–	5.96	Active
